The values below come from ChEMBL document CHEMBL3352568, “Synthesis and evaluation of in vitro antimycobacterial activity of novel 1H-benzo[d]imidazole derivatives and analogues” (Eur J Med Chem, 2015).

In brackets after ≈: the same amount, converted by molar mass.

This assay relates to Mycobacterium tuberculosis variant bovis. Put plainly: Antimicrobial activity against Mycobacterium bovis by two-fold serial dilution method. The format is functional. The essentials:
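Classical test-tube successive two-fold dilution in Youmans' modification of Proskauer and Beck liquid medium with 10% bovine serum. Inocula from 14-day-old cultures. Compounds dissolved in ethylene glycol (stock 10 mg/mL), diluted in medium to 0.75–100 µg/mL. Incubated at 37 °C. MIC is the lowest concentration inhibiting growth relative to a compound-free control.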
In the case of `Cc1ccc2[nH]c(-c3cc(-c4ccccc4)ccn3)nc2c1`, inhibition of growth (MIC) required 25 µg/mL (≈ 87.6 µM).
Then `Cc1ccc2[nH]c(CCCc3ccccc3)nc2c1`, with 25 µg/mL (≈ 99.9 µM).
Then `Cc1cc2nc(CCC3CCCCC3)[nH]c2cc1C`, with 0.75 µg/mL (≈ 2.93 µM); and `Clc1cc2nc(CCCc3ccccc3)[nH]c2cc1Cl`, with 3.1 µg/mL (≈ 10.2 µM).
Then `Cc1cc2nc(CCCc3ccccc3)[nH]c2cc1C`, with 6.2 µg/mL (≈ 23.5 µM); and `Cc1ccc2[nH]c(CCC3CCCCC3)nc2c1`, with 12.5 µg/mL (≈ 51.6 µM).
With `Clc1cc2nc(CCC3CCCCC3)[nH]c2cc1Cl`, the MIC (commonly the lowest concentration that inhibits growth of the organism) was determined as 1.5 µg/mL (≈ 5.05 µM).
For `Fc1ccc2[nH]c(CCC3CCCCC3)nc2c1` the value was 3.1 µg/mL (≈ 12.6 µM); for `Clc1cc2nc(CCCC3CCCCC3)[nH]c2cc1Cl`, 25 µg/mL (≈ 80.3 µM); for `Clc1ccc2[nH]c(CCC3CCCCC3)nc2c1`, 0.75 µg/mL (≈ 2.85 µM).
For `Brc1ccc2[nH]c(CCC3CCCCC3)nc2c1` the value was 0.75 µg/mL (≈ 2.44 µM).
For `O=[N+]([O-])c1ccc2[nH]c(CCC3CCCCC3)nc2c1` the value was 3.1 µg/mL (≈ 11.3 µM); for `Fc1ccc2[nH]c(CCCC3CCCCC3)nc2c1`, 6.2 µg/mL (≈ 23.8 µM).
